Screens from PubChem.
MsrA inh = inhibits bovine methionine sulfoxide reductase A | purified bovine MsrA, absorbance read-out | inhibition, % at 15.5 µM | actives 0.75% (n = 360,000); in the data active means inhibition above about 4.5%;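 further: 0% = vehicle wells with enzyme and 100% = reference inhibitor wells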
procasp3 activ = activators of human procaspase-3; recombinant procaspase-3 D3A, Ac-DEVD-pNA absorbance 405 nm; activation, % at 8.5 µM; P42574; AID 463141; actives 0.11% (n = 330,000);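 active means activation above the mean of all tested compounds plus 3 SD, cut at about 21% in these data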;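 further: 0% = DMSO alone and 100% = DMSO wells spiked with extra 5 µM PC-3 D3A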
Target sequence (P42574 whole entry D9A/D28A/D175A): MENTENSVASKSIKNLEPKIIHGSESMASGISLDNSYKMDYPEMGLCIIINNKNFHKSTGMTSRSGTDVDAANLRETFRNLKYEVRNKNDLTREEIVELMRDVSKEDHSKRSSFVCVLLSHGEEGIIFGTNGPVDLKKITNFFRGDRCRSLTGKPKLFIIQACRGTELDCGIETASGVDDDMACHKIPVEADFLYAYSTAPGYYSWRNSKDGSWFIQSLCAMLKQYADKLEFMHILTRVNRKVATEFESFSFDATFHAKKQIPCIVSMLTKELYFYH
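Test system: Procaspase-3 D3A mutant; medium: Zinc-free HEPES/NaCl buffer with 0.01% Triton X-100 at pH 7.4; reagent: DEVD-pNA substrate; doses: one concentration, 8.5 µM nominal, 0.8% DMSO; times: 1 h preincubation plus 2 h reaction at 25 °C; signal: Epi-absorbance at 405 nm of released p-nitroaniline, 0 and 120 min; replicates: singlicate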
procasp7 counter = counter-screen: procaspase-7 (human) activation. P55210. recombinant procaspase-7, Ac-DEVD-pNA absorbance 405 nm; D23A/D198A/D206A triple mutant, cannot self-cleave; scale: DMSO 0, 5 µM enzyme 100. activation, % at 8.5 µM. actives 0.093% (n = 330,000). AID 463210;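 active means percent activation above the screen-wide mean plus 3 SD, cut at about 25% in these data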
Target sequence (P55210 whole entry D23A/D198A/D206A): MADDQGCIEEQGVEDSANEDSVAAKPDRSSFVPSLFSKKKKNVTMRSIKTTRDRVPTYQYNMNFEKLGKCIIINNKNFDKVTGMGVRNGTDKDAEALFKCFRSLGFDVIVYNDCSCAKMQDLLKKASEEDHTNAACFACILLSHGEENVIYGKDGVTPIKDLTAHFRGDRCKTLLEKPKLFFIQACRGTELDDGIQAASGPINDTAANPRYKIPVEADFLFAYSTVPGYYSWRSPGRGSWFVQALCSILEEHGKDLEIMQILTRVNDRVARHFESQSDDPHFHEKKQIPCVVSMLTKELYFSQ
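Detection: p-Nitroaniline absorbance at 405 nm, read at 0 and 120 min; system: Uncleavable procaspase-7 mutant enzyme; evaluation: % activation from two-timepoint absorbance difference, scaled to controls; times: 1 h enzyme–compound preincubation and 2 h substrate reaction, both 25 °C; buffer or medium: Zinc-free HEPES pH 7.4 with 300 mM NaCl, 0.01% Triton X-100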
bovine MsrA act = activates bovine MsrA enzyme. purified bovine MsrA, absorbance read-out. activation, % at 10.6 µM. actives 0.3% (n = 360,000); in the data active means activation above about 7.5%;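 further: 0% = vehicle and 100% = reference activator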
TbMetRS inhib = blocks T. brucei methionyl-tRNA synthetase activity; inhibition, % at 11.9 µM; AID 624268; actives 0.4% (n = 360,000); purified T. brucei MetRS, ATP depletion, Kinase-Glo luminescence;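 active means inhibition above a per-plate cutoff of the control wells' mean inhibition plus 3 SD, cut at about 5.5% in these data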;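 further: 0% = DMSO wells median and 100% = median of wells with control inhibitor compound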
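Measured by: Kinase-Glo luciferase luminescence reporting remaining unconsumed ATP. Material: purified T. brucei MetRS enzyme. Doses: 11.9 µM compound single dose, 0.9% DMSO. Medium: HEPES buffer containing pyrophosphatase, BSA, spermine, DTT. Times: 15 min preincubation, 2 h reaction, all 25 °C. Reagent: methionine, ATP and bulk E. coli tRNA.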
* marks the source's active call; other numbers are inactive results; x = no result shown. The list is not random: actives were taken first. Their share in the collection is about 1.5%.

SMILES	MsrA inh	procasp3 activ	procasp7 counter	bovine MsrA act	TbMetRS inhib
COc1cccc2c1C(=O)c1c(O)c3c(c(O)c1C2=O)C[C@@](O)(C(=O)CO)C[C@@H]3OC1CC(N)C(O)C(C)O1 (some centres undefined)	-0.2	x	x	-2.2	-0.2
O=C(c1ccccc1NS(=O)(=O)c1ccccc1[N+](=O)[O-])N1CCOCC1	-0.2	-1.9	6.9	-2.4	-0.6
O=C(O)/C(=C\c1ccc(Cl)cc1)c1ccc(S(=O)(=O)N2CCCC2)s1	0.4	-1.0	-12.4	-14.7	-0.7
CC(=O)c1ccc(N2CCN(C(=O)c3ccc4c(=O)n(-c5ccccc5)c(=O)[nH]c4c3)CC2)cc1	4.6*	-4.0	-0.1	-8.6	1.0
Cn1c(SCC(=O)NCc2ccco2)nnc1-c1c[nH]c2ccccc12	-0.7	2.7	2.0	0.7	1.2
CN1CCN(C2=C(NS(=O)(=O)c3ccccc3)C(=O)c3ccccc3C2=O)CC1	x	6.2	-2.9	15.4*	-0.5
COc1ccccc1NC(=O)c1ccc2nsnc2c1	-0.2	1.6	-5.1	-2.6	0.2
Cc1cc(C)c(Nc2n[nH]c(=S)s2)cc1C	0.3	x	x	5.9	-0.1
COC(=O)/C=C1\S/C(=N/N=C/c2ccccc2)NC1=O	0.7	-6.4	11.0	-3.5	-0.2
CCOC(=O)C1=C(C)NC(C)=C(C(=O)OCC)C1c1ccccc1/C=C/C(=O)OC(C)(C)C	x	17.6	29.9*	x	x
CCC(=O)OC1(C)C(=O)C2=COC(c3ccc(OC)cc3)=CC2=C(Br)C1=O (centres undefined)	1.4	-15.0	-11.3	10.1*	0.3
O=C(Nc1ccc(Br)cc1)c1cccc(S(=O)(=O)Nc2cnc3ccccc3c2)c1	-0.7	3.6	2.0	-9.1	64.9*
Cc1ccc(-c2ccc(/C=C3/NC(=O)NC3=O)o2)cc1[N+](=O)[O-]	-0.3	x	x	-12.8	-0.2
O=C(O)c1cccc(Nc2cc(Cl)c3nonc3c2[N+](=O)[O-])c1	4.6*	-9.1	-0.6	-7.3	0.2
O=C(/C=C/c1ccc(Br)cc1)c1ccc(NC2=NCCCS2)cc1	4.8*	1.5	-12.7	-3.9	0.5
Cc1ccccc1Nc1cc2ccccc2c(=O)[nH]1	x	-1.6	0.8	-7.5	12.7*
O=C(CNC(=O)c1cccc(Br)c1)N/N=C/c1cn[nH]c1-c1ccccc1	-0.6	0.1	2.4	-3.1	0.2
COC(=O)/C=C1/S/C(=N/N=C/c2ccco2)NC1=O	4.6*	-6.9	-10.8	-6.1	-0.2
COc1ccc(/C(O)=C2/C(=O)C(=O)N(CCCN(C)C)C2c2cccc(Cl)c2)cc1OC (centres undefined)	9.6*	-3.5	-14.7	-0.9	0.7
O=C(NS(=O)(=O)c1cccc(F)c1)[C@H]1O[C@@H](n2ccc(=O)[nH]c2=O)[C@H](O)[C@@H]1O	-1.5	x	x	x	x
CN(C)c1ccc(C=c2c3ccccc3n3c2cc(-c2ccc(Cl)cc2)[n+]3C)cc1	4.2	x	x	14.5*	0.1
O=c1c2ccccc2sn1-c1ccccc1F	-0.1	x	x	6.0	-0.5
COc1ccc(/C=C/C(=O)c2ccc[nH]2)c(OC)c1OC	4.6*	8.0	2.4	-1.9	-1.8
COc1ccc(N(CC(C)C)S(=O)(=O)c2nnc(NC(=O)c3ccco3)s2)cc1	5.3*	-4.0	-15.9	-7.5	-0.8
Cc1ccc(-c2nnc(NCc3nc4ccccc4[nH]3)c3ccccc23)cc1S(=O)(=O)N1CCOCC1	x	-13.5	8.1	-11.1	12.0*
SMILES	MsrA inh	procasp3 activ	procasp7 counter	bovine MsrA act	TbMetRS inhib
CC(C)=NNc1nc2c(c(=O)n(C)c(=O)n2C)n1C	-0.4	-3.8	3.4	-4.2	-0.2
O=C(N/N=C/c1cccnc1)c1cc(-c2ccccc2Cl)nc2ccccc12	-0.8	8.3	1.6	-1.4	7.1*
COc1ccc(-c2ccc(CCC(=O)O)n2CC(=O)Nc2cccc(OC)c2)cc1	4.7*	4.7	-4.0	-1.7	-1.0
CCN(c1cc(C)cc(C)c1)S(=O)(=O)c1nnc(NC(=O)c2ccco2)s1	3.6	-3.7	-7.0	3.4	-0.4
CON(C)C(=O)C(C)(C)CC#CCN(CC#Cc1ccccc1)S(=O)(=O)c1ccc(C)cc1	1.4	x	x	x	x
CC(=O)NCCc1nc2ccccc2[nH]1	-0.3	13.6	-4.4	-0.8	-0.5
CCCCCCSc1ccc([C@H]2N[C@@](C)(C(=O)OC)[C@H]3C(=O)N(C)C(=O)[C@@H]23)cc1	0.0	5.5	-8.0	8.4*	-0.4
O=C(N/N=C1\CCCc2c1[nH]c1ccc(Cl)cc21)c1ccncc1	1.8	-16.7	-9.2	-14.6	0.5
CN(CCC(=O)Nc1ccc(Br)cc1)Cc1ccccc1	x	16.2	-3.2	-11.9	24.7*
COCCNC(=O)c1csc2c1CCCC2	-0.6	-1.2	-0.9	12.3*	0.5
Cc1ccc(Cn2ncc(Cl)c(Cl)c2=O)cc1	-0.7	5.5	-4.0	-1.9	0.5
CC(=O)c1ccc(Nc2nc(C(C)N)cs2)cc1 (centres undefined)	4.6*	x	x	-5.7	-0.2
Cc1[nH]c2ccc(Br)cc2c(=O)c1CN1CCOCC1	0.1	3.6	9.2	-12.5	35.4*
COc1cc2c(cc1NC(=O)CN(C)Cc1ccc(OC)c(OC)c1)oc1ccccc12	4.6*	4.1	2.1	-7.1	-0.4
C=CCn1cccc(C(=O)Nc2cc(OC)ccc2OC)c1=O	4.7*	-2.5	0.8	-4.5	0.8
N#C/C(=C/c1ccc(CNS(=O)(=O)c2ccccc2)o1)C(N)=O	3.9	-8.6	-2.1	-13.0	-1.0
O=C1N/C(=N\N=C\c2ccco2)SC1Cc1ccccc1[N+](=O)[O-] (centres undefined)	4.6*	-9.8	-27.4	-5.1	-0.3
CC1(C)Oc2ccc3ccc(=O)oc3c2/C(=C/Nc2ccc(O)cc2)C1=O	-0.5	-12.1	-10.9	-3.2	-0.4
CC1=C(c2ccccc2)C(=O)C(C)(C)CC1=O	-1.0	x	x	x	x
O=c1[nH]c(/C=C\c2ccc(O)c(Cl)c2)nc(O)c1[N+](=O)[O-]	4.6*	-15.9	-14.4	-1.8	0.4
Cn1sc2ccccc2c1=O	1.1	x	x	7.8*	-0.7
COc1ccc(-c2cc(C#N)nc(Oc3ccc(Cl)cc3)n2)cc1	-0.6	-8.3	-4.7	-4.5	-0.4
CCC(=O)N1c2ccccc2NC2=C(C(=O)CC(c3ccco3)C2)C1c1ccco1 (centres undefined)	4.6*	-22.6	-0.3	-4.5	-0.4
CC(C)C[C@H]1COc2cc(Br)ccc2S(=O)(=O)N1Cc1cccc(Cl)c1	0.4	x	x	x	x
Oc1ccc(/C=C/c2ccc3cccc(O)c3n2)cc1Br	0.6	0.7	2.3	-1.6	-0.9
